In ChEMBL document CHEMBL2429857, “Synthesis and pharmacological evaluation of pyrazolopyrimidopyrimidine derivatives: anti-inflammatory agents with gastroprotective effect in rats” (2013):

How the values were obtained:
Rattus norvegicus [1] = test: Gastroprotective activity in Wistar rat assessed as inhibition of HCl/ethanol-induced gastric ulcer at 50 mg/kg, ip administered 30 mins prior to HCl/ethanol challenge measured after 1 hr relative to vehicle-treated control; assay type: functional; settings: Stomach, route intraperitoneal
Summary of the method: (§1)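 Male Wistar rats (150–170 g), fasted 24 h, six per group. Vehicle (Tween 80/ethanol/saline 1/1/18) or treatment given i.p.; 30 min later, oral 150 mM HCl/EtOH (40:60, v/v), 1 ml/100 g. Killed 1 h afterwards. Stomachs opened along the greater curvature and stretched out. Summed lesion length (mm) taken as lesion index; % inhibition against vehicle controls. Mean ± SEM, Student's t test.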

Rattus norvegicus [2] = test: Antiinflammatory activity in ip dosed Wistar rat assessed as inhibition of carrageenan-induced paw edema administered 30 mins prior to carrageenan challenge measured after 1 to 5 hrs relative to vehicle-treated control; assay type: functional, organism-based
Summary of the method: (§2)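 Adult male Wistar rats (150–170 g), fasted overnight with water, n = 6 per group. Vehicle (Tween 80/absolute ethanol/0.9 % saline 1:1:18; 2.5 ml/kg) or drug given i.p. 30 min before 0.05 ml of 1 % carrageenan into the left hind paw. Paw volume to the tibiotarsal joint measured by plethysmometer at 0, 1, 3, 5 h. Oedema = VT − V0; % inhibition against vehicle controls. Mean ± SEM, Student's t test.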

Rattus norvegicus [3] = test: Antiinflammatory activity in Wistar rat assessed as inhibition of carrageenan-induced paw edema at 100 mg/kg, ip administered 30 mins prior to carrageenan challenge measured after 5 hrs relative to vehicle-treated control; assay type: functional; settings: route intraperitoneal; summary of the method: as §2
Rattus norvegicus [4] = test: Antiinflammatory activity in Wistar rat assessed as inhibition of carrageenan-induced paw edema at 50 mg/kg, ip administered 30 mins prior to carrageenan challenge measured after 5 hrs relative to vehicle-treated control; assay type: functional; settings: route intraperitoneal; summary of the method: as §2
Rattus norvegicus [5] = test: Antiinflammatory activity in Wistar rat assessed as inhibition of carrageenan-induced paw edema at 100 mg/kg, ip administered 30 mins prior to carrageenan challenge measured after 3 hrs relative to vehicle-treated control; assay type: functional; settings: route intraperitoneal; summary of the method: as §2
Rattus norvegicus [6] = test: Antiinflammatory activity in Wistar rat assessed as inhibition of carrageenan-induced paw edema at 50 mg/kg, ip administered 30 mins prior to carrageenan challenge measured after 3 hrs relative to vehicle-treated control; assay type: functional; settings: route intraperitoneal; summary of the method: as §2
Rattus norvegicus [7] = test: Antiinflammatory activity in Wistar rat assessed as inhibition of carrageenan-induced paw edema at 100 mg/kg, ip administered 30 mins prior to carrageenan challenge measured after 1 hr relative to vehicle-treated control; assay type: functional; settings: route intraperitoneal; summary of the method: as §2
Rattus norvegicus [8] = test: Antiinflammatory activity in Wistar rat assessed as inhibition of carrageenan-induced paw edema at 50 mg/kg, ip administered 30 mins prior to carrageenan challenge measured after 1 hr relative to vehicle-treated control; assay type: functional; settings: route intraperitoneal; summary of the method: as §2
Rattus norvegicus [9] = test: Gastroprotective activity in Wistar rat assessed as inhibition of HCl/ethanol-induced gastric ulcer at 100 mg/kg, ip administered 30 mins prior to HCl/ethanol challenge measured after 1 hr relative to vehicle-treated control; assay type: functional; settings: Stomach, route intraperitoneal; summary of the method: as §1

Cc1nc2c3c(C)nn(-c4ccccc4)c3ncn2c(=N)c1C#N
inhibition in vivo at 50 mg/kg (Rattus norvegicus [1]): 68.4%
inhibition (Rattus norvegicus [2]): Dose-dependent effect
inhibition in vivo at 100 mg/kg (Rattus norvegicus [3]): 62.8%
inhibition in vivo at 50 mg/kg (Rattus norvegicus [4]): 58%
inhibition in vivo at 100 mg/kg (Rattus norvegicus [5]): 71.4%
inhibition in vivo at 50 mg/kg (Rattus norvegicus [6]): 59%
inhibition in vivo at 100 mg/kg (Rattus norvegicus [7]): 92.2%
inhibition in vivo at 50 mg/kg (Rattus norvegicus [8]): 59.2%

CCOC(=O)c1c(CC)nc2c3c(C)nn(-c4ccccc4)c3ncn2c1=N
inhibition in vivo at 100 mg/kg (Rattus norvegicus [9]): 52.2%
inhibition in vivo at 50 mg/kg (Rattus norvegicus [1]): 40.2%
inhibition (Rattus norvegicus [2]): Dose-dependent effect
inhibition in vivo at 100 mg/kg (Rattus norvegicus [3]): 40.2%
inhibition in vivo at 50 mg/kg (Rattus norvegicus [4]): 25.1%
inhibition in vivo at 100 mg/kg (Rattus norvegicus [5]): 42.9%
inhibition in vivo at 50 mg/kg (Rattus norvegicus [6]): 28.8%
inhibition in vivo at 100 mg/kg (Rattus norvegicus [7]): 65.7%
inhibition in vivo at 50 mg/kg (Rattus norvegicus [8]): 32%

CN/C(=N\CCSCc1nc[nH]c1C)NC#N [CIMETIDINE]
inhibition in vivo at 100 mg/kg (Rattus norvegicus [9]): 74%

Cc1nn(-c2ccccc2)c2ncn3c(=N)c(C#N)cnc3c12
inhibition in vivo at 100 mg/kg (Rattus norvegicus [9]): 64.7%
inhibition in vivo at 50 mg/kg (Rattus norvegicus [1]): 48.6%
inhibition (Rattus norvegicus [2]): Dose-dependent effect
inhibition in vivo at 100 mg/kg (Rattus norvegicus [3]): 58.1%
inhibition in vivo at 50 mg/kg (Rattus norvegicus [4]): 39.8%
inhibition in vivo at 100 mg/kg (Rattus norvegicus [5]): 56.8%
inhibition in vivo at 50 mg/kg (Rattus norvegicus [6]): 40.6%
inhibition in vivo at 100 mg/kg (Rattus norvegicus [7]): 80.4%
inhibition in vivo at 50 mg/kg (Rattus norvegicus [8]): 42.6%

CCOC(=O)c1c(C)nc2c3c(C)nn(-c4ccccc4)c3ncn2c1=N
inhibition in vivo at 100 mg/kg (Rattus norvegicus [9]): 91.4%
inhibition in vivo at 50 mg/kg (Rattus norvegicus [1]): 72.5%
inhibition (Rattus norvegicus [2]): Dose-dependent effect
inhibition in vivo at 100 mg/kg (Rattus norvegicus [3]): 68.8%
inhibition in vivo at 50 mg/kg (Rattus norvegicus [4]): 59.4%
inhibition in vivo at 100 mg/kg (Rattus norvegicus [5]): 82.8%
inhibition in vivo at 50 mg/kg (Rattus norvegicus [6]): 60%
inhibition in vivo at 100 mg/kg (Rattus norvegicus [7]): 94.2%
inhibition in vivo at 50 mg/kg (Rattus norvegicus [8]): 62.3%
